This is a sample that favours compounds with a hit; in the whole collection about 1.4% have one here.
A3A deaminase: inhibitors of human APOBEC3A DNA deaminase. P31941. recombinant A3A, FAM/TAMRA ssDNA deamination fluorescence. inhibition, % at 20 µM. 330,000 compounds, 0.41% hits;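 active means at least 40% inhibition at 20 µM here, with at most 30% in a related deaminase screen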;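 further: plate controls were A3A with DMSO for no effect and wells lacking A3A enzyme for full effect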
CCR6 antag: blocks CCL20-driven beta-arrestin recruitment at human CCR6 | P51684 | AID 493098 | inhibition, % at 20 µM | 340,000 compounds, 0.49% hits | CHO-K1 CCR6 PathHunter beta-arrestin, luminescence, CCL20-stimulated;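 active means compounds whose inhibition of the agonist-driven luminescence signal at 20 µM reaches about 50%, limit read from the data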;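 further: cells stimulated with CCL20 at 14 nM final; plate controls were DMSO with CCL20 for no effect and DMSO without agonist for full effect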
Target sequence (P51684 whole entry, looked up): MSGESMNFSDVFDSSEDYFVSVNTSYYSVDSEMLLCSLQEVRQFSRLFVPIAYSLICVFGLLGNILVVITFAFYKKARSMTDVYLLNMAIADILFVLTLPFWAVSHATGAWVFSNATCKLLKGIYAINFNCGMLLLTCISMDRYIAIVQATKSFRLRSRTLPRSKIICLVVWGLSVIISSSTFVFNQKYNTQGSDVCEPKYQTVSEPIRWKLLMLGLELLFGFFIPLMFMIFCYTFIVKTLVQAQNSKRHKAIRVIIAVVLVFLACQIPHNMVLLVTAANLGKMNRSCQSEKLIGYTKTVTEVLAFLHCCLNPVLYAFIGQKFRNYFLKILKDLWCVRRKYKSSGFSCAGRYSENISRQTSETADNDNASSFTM
APJ antag: blocks the human apelin receptor APJ | CHO-K1 APJ beta-arrestin complementation, luminescence | 330,000 compounds, 0.32% hits | inhibition, % at 20 µM | AID 2521;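 active means inhibition above about 40% at 20 µM, limit read from the data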;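 further: cells challenged with 10 nM apelin-13 agonist together with compound; plate controls were apelin-13 plus DMSO wells for no effect and DMSO wells lacking apelin-13 for full effect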
A3G deaminase: blocks human APOBEC3G single-stranded DNA deamination; recombinant A3G, ssDNA deamination FAM/TAMRA fluorescence; inhibition, % at 20 µM; 330,000 compounds, 0.28% hits;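 active means inhibition of at least 40% at 20 µM, with no more than 30% in the related APOBEC3A deaminase screen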;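 further: plate controls were DMSO wells with A3G for no effect and wells lacking A3G enzyme for full effect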
CXCR6 inh: CXCR6 (human) receptor inhibition; CHO-K1 PathHunter CXCR6 beta-arrestin, luminescence; inhibition, % at 20 µM; 360,000 compounds, 0.36% hits; AID 602244; in the data active means inhibition above about 34%, passing the limit was not always enough;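 further: antagonist mode with CXCL16 agonist at 10 nM final; 0% = 10 nM CXCL16 with DMSO and 100% = unstimulated wells without agonist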
Target sequence (O00574 whole entry, looked up): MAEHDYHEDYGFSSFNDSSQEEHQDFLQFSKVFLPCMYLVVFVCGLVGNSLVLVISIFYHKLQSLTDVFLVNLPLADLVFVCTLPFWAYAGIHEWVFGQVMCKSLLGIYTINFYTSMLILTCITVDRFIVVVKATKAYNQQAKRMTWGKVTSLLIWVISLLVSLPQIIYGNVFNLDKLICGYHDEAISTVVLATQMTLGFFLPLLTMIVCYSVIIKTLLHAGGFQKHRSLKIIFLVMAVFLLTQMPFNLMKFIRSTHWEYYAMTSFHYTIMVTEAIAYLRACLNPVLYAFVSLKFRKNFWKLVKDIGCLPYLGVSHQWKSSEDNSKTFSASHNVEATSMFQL
APJ ag: APJ receptor agonism. P35414. CHO-K1 APJ PathHunter beta-arrestin, luminescence; 0% DMSO wells, 100% apelin. activation, % at 20 µM. 330,000 compounds, 0.11% hits. AID 2520;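 active means activation more than six SD over the plate average, tested at 20 µM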;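 further: 0% = DMSO alone and 100% = apelin-13 at 10 nM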
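Test system – PathHunter CHO-K1 APJ (AGTRL-1) beta-arrestin reporter cells · Input – 1000 cells/well · Compound – single test compound dose, 20 µM final, 1% DMSO · Times – compound stimulation 90 min at 25 °C, detection 60 min · Technique – beta-gal luminescence · Read-out basis – APJ–arrestin association signal · Control set – negative DMSO alone, positive Apelin-13 at 10 nM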
APOBEC3A confirm: confirmation of human APOBEC3A DNA deaminase inhibitors | inhibition, % at 20 µM | shares compounds with A3A deaminase | recombinant A3A, ssDNA deaminase UDG fluorescence assay | 1,400 compounds, 63% hits;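 active means inhibition reaching a set limit, 80% of the first screen's cutoff, at 20 µM in any replicate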;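 further: plate controls were DMSO wells with A3A for no effect and wells lacking A3A enzyme for full effect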
UDG A3A counter: UDG inhibition in APOBEC3A counter-screen | UDG counterscreen, FAM/TAMRA uracil oligo fluorescence | AID 504714 | 1,000 tested, under 10 active | inhibition, % at 20 µM | shares compounds with A3A deaminase; call rule not given here
The depositor's hits bear a star; . = not tested or not shown.

SMILES	A3A deaminase	CCR6 antag	APJ antag	A3G deaminase	CXCR6 inh	APJ ag	APOBEC3A confirm	UDG A3A counter
COn1c(-c2ccccc2)nc2c1CCc1nonc1-2	54.0*	15.4	-14.1	-0.2	0.7	-0.9	-7.4	-2.4
Cc1[nH]c2ccccc2c1/C=C(\C#N)C(=O)NC(C)c1ccccc1 (stereo unspecified)	41.2*	13.9	6.9	9.0	-5.0	-4.9	72.4*	1.4
O=C1ON=C(c2ccc(Cl)c([N+](=O)[O-])c2)/C1=C/c1cccc([N+](=O)[O-])c1O	81.6*	6.0	17.2	22.6	5.4	-3.8	87.7*	-3.4
CCc1noc(C)c1C(=O)Nc1cc(S(=O)(=O)N2CCOCC2)ccc1N1CCN(CC)CC1	47.6*	6.6	-53.0	15.9	-8.9	2.3	59.8*	0.1
Cc1ccc(-n2c(=O)c3c4c(sc3n3c(=S)[nH]nc23)CCC4)cc1	-7.8	17.6	0.2	34.9	4.6	0.6	.	.
CC(NC(=O)CSc1nnc(CC(=O)Nc2ccc(Cl)c(Cl)c2)n1C)c1ccccc1 (stereo unspecified)	46.9*	-4.5	7.7	14.7	0.6	-1.4	47.9*	.
C#CCOCCOCCOCCNc1nc(N2CCOCC2)nc(N2CCN(C(=O)CCCCCCCCCCNC(=O)[C@@H]([C@H](C)CC)n3cc(CCCCCN)nn3)CC2)n1	-4.0	13.4	13.8	-11.1	1.0	0.5	.	.
N#Cc1ccc(C(=O)N2CCC3CC2c2cc(N4CCCCC4)ccc23)cc1 (stereo unspecified)	.	.	.	.	-10.7	.	.	.
COc1ccc(CCN2C(=O)CC(Sc3ncccc3C(=O)O)C2=O)cc1OC (stereo unspecified)	98.0*	4.2	1.8	-3.6	2.6	-0.6	-5.4	1.8
COCCn1c(Br)nc2c1c(=O)n(C)c(=O)n2C	47.6*	5.7	7.1	-1.3	-1.9	-1.0	1.2	8.1
CCOc1ccc(N(CC(=O)N/N=C/c2ccc(OC(C)C)cc2)S(C)(=O)=O)cc1	51.7*	13.7	14.8	8.5	9.0	-1.2	26.3	.
COC(=O)c1ccc(CSc2nc3ccccc3[nH]2)o1	1.0	-7.6	17.8	-0.2	2.9	1.3	.	.
CN(C)S(=O)(=O)c1ccc(N2CCCC2)c(C(=O)Nc2ccc(F)cc2F)c1	40.7*	6.9	21.4	3.3	-5.8	-2.4	0.7	.
O=c1[nH]ncc2c3ccccc3n(Cc3ccccc3F)c12	43.5*	12.0	12.0	-7.5	5.9	1.0	-6.3	1.2
Cc1n(-c2ccccc2)c2ccc(Cl)cc2[n+]1CCO	49.7*	6.6	-4.2	15.8	-3.4	-1.6	75.4*	-2.2
COC(=O)Cn1cc(/C=C/c2cc[n+](C)cc2)c2ccccc21	65.6*	6.7	-13.5	25.3	-16.0	1.2	66.7*	-0.2
COC(=O)c1ccc(NC(=O)CSc2ccccn2)cc1	54.7*	-4.6	3.8	3.9	-1.5	-1.9	6.0	.
CC(C)(C)c1ccc(CC(=O)N2CCC2(C)C(=O)NS(=O)(=O)c2cccs2)cc1 (stereo unspecified)	.	.	.	.	-0.2	.	.	.
C=CCOc1ccc(C(c2c(C(=O)O)[nH]c3ccccc23)c2c(C(=O)O)[nH]c3ccccc23)cc1	54.7*	7.1	8.5	24.2	-13.7	-4.2	41.0*	-3.3
CCN1CCN(c2ccc(S(=O)(=O)N3CCCCC3)cc2NC(=O)c2sccc2C)CC1	69.4*	2.3	23.1	20.8	2.3	-2.3	64.2*	-3.0
CCN1CCN(c2ccc(S(=O)(=O)N3CCCCC3)cc2NC(=O)c2ccc([N+](=O)[O-])o2)CC1	53.1*	3.3	-123.1	5.5	-17.4	21.0	33.4*	.
CC1Cc2ccccc2N1C(=O)CN(C)CC(=O)Nc1ccc(F)cc1 (stereo unspecified)	7.2	-7.4	-12.1	-7.2	2.0	-3.8	.	.
Cc1cc(-c2n[nH]c(=S)n2/N=C/c2ccc(Br)s2)n[nH]1	-4.1	6.7	-13.1	39.9	1.5	0.4	.	.
CCCCCC(O)(c1ccc(OCC)cc1)C(CN1CCOCC1)c1ccccc1 (stereo unspecified)	0.1	20.5	24.2	-0.4	12.5	-2.5	.	.
O=C(CSc1nnc(NC(=O)c2ccc3c(c2)OCO3)s1)NCc1ccco1	88.0*	8.3	25.0	-3.1	2.0	-1.8	-2.2	1.8
SMILES	A3A deaminase	CCR6 antag	APJ antag	A3G deaminase	CXCR6 inh	APJ ag	APOBEC3A confirm	UDG A3A counter
Cn1nc([N+](=O)[O-])nc1S(C)(=O)=O	88.0*	-8.2	-25.1	9.9	-8.6	1.3	88.2*	-3.5
Cc1csc(=O)n1CCC(=O)OCC(=O)NCc1ccc(F)cc1	0.5	10.9	6.8	-6.0	-2.4	0.4	.	.
COCCN1C(=O)N[C@@H](c2ccccc2)[C@@H](C(=O)OC)[C@H]1C	-1.7	5.0	-9.7	-8.0	6.4	0.4	.	.
N/C(Cc1ccc([N+](=O)[O-])cc1)=N\OC(=O)c1cccc(Br)c1	-5.1	2.5	-39.7	-7.5	-24.2	4.4	.	.
COc1ccc(S(=O)(=O)Nc2nnc(CC(C)(C)C)s2)cc1	26.6	-9.1	17.2	-11.6	3.0	-2.6	.	.
O=C(CSc1ncnc2nc[nH]c12)Nc1ccccc1C(F)(F)F	56.7*	-4.0	-1.8	25.1	6.5	2.5	38.9*	-4.4
O=C(N/N=C/c1cccc2nccnc12)c1ccncc1	-1.9	0.0	14.6	0.5	-7.5	3.0	.	.
Cc1cc(C(=O)NCc2ccc(C(=O)O)o2)c(C)o1	46.7*	0.0	-7.2	15.8	-1.7	1.7	48.0*	5.0
COc1ccc(C(CNC(=O)c2ccc(Cl)c(NC(=O)c3cccs3)c2)N2CCCC2)cc1 (stereo unspecified)	-1.9	5.3	22.1	-7.8	2.9	-4.8	.	.
O=C(O)c1[nH]c2ccccc2c1C(c1ccccc1)c1c(C(=O)O)[nH]c2ccccc12	-0.5	5.7	-3.5	-5.1	-4.5	0.3	.	.
CCN1C(=NCc2ccc(OC)cc2)N[C@@H](c2ccccc2)C(C(=O)OC)=C1C	92.1*	12.1	24.6	11.8	-0.7	-3.2	66.0*	-2.5
Clc1ccc(Sc2oc(/C=N/n3cnnc3)cc2Br)cc1	43.3*	-13.8	-24.0	24.9	-5.4	0.8	72.2*	-4.5
CC(=O)Nc1ccc(NC(=O)CCC(=O)OCC(=O)c2ccc(F)cc2)cc1	-3.5	-13.6	12.1	-5.2	4.0	5.6	.	.
Cc1cccc(N2CCN(C(=S)c3ccccc3)CC2)c1	-1.1	1.0	-4.7	-4.9	4.7	-1.1	.	.
CN(C)S(=O)(=O)c1ccc(N2CCCC2)c(C(=O)Nc2ccccc2F)c1	7.4	3.3	15.2	4.8	-6.0	5.3	.	.
CCOc1ccc(S(=O)(=O)N(CC)CC(=O)NCc2cccnc2)cc1C	0.5	8.1	12.6	-11.4	-1.5	2.6	.	.
Cc1ccc(C)c(S(=O)(=O)N2CCCCC2CCNC(=O)C(=O)NC2CC2)c1 (stereo unspecified)	-0.1	-1.8	9.8	-1.2	2.9	2.3	.	.

Screening results as filed in PubChem BioAssay.
